Jurkat NFkB inh: lowers PMA/ionomycin-induced NF-kB signal in Jurkat cells | hit rate 0.53% among 330,000 | PMA/ionomycin-induced NF-kB luciferase reporter, luminescence | inhibition, % at 4 µM | AID 435003; in the data active means inhibition above about 50%
UPR XBP1 act: activators of adaptive arm of unfolded protein response (XBP1); CHO-XBP1 luciferase reporter, IRE1-XBP1 UPR activation, luminescence; percent of tunicamycin response, DMSO as zero; activation, % at 20 µM; hit rate 0.33% among 330,000;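 active means versus positive control, 20 µM dose yields 30% or more activation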;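 further: 100% = tunicamycin at 10 µg/mL and 0% = DMSO only wells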
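Material: CHO cell line with stable XBP1 luciferase reporter; schedule: 16-18 h cell attachment at 37 °C, then 6 h compound exposure; signal: glow luminescence from Steady-Glo reagent; medium: serum-containing F12 medium, 10% FBS; benchmarks: tunicamycin 10 µg/mL and vehicle-only wells; read-out: percent activation relative to tunicamycin reference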
Gli-Sufu block: Gli-Sufu pathway antagonism | Sufu-KO-LIGHT fibroblasts, Gli luciferase reporter luminescence | inhibition, % at 5 µM | hit rate 0.74% among 340,000 | AID 588413;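 active means inhibition above about 55%, limit read from the data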;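 further: 0% = DMSO-treated cells and 100% = wells with medium but no cells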
CHOP UPR activ: apoptotic UPR (CHOP) activation; activation, % at 10 µM; CHO-CHOP luciferase reporter, luminescence; percent of tunicamycin response over DMSO baseline; hit rate 0.34% among 330,000; AID 449763;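 active means at 10 µM dose, activation of 40% or more, normalized to positive control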;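 further: 100% = tunicamycin at 10 µg/mL and 0% = DMSO alone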
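Assay system: CHO-CHOP cells, stable luciferase reporter of PERK-eIF2a-CHOP signalling / Buffer or medium: F12 plus 10% serum / Compound dosing: one dose, 10 µM in 0.5% DMSO / Times: 6 h compound treatment, 37 °C / Technique: luciferase luminescence / Read-out: % reporter activation, DMSO baseline versus tunicamycin full activation / Benchmarks: tunicamycin and DMSO controls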
697 NFkB inh: lowers PMA/ionomycin-induced NF-kB signal in 697 B cells; 697 B-cell NF-kB luciferase reporter, 16 h; inhibition, % at 4 µM; hit rate 0.33% among 330,000; in the data active means inhibition above about 35%
CHOP inh: blocks CHOP induction under ER stress; inhibition, % at 10 µM; CHO-K1 CHOP-promoter luciferase, tunicamycin-induced, 15-18 h; hit rate 3.8% among 220,000; AID 2732;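 active means compounds that reduced the stress-induced luciferase reporter signal by more than about 70% of percent inhibition, limit read from the data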;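 further: 0% = tunicamycin plus vehicle and 100% = wells without tunicamycin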
Gli-Sufu confirm: Gli-SUFU antagonism confirmation, single concentration. shares compounds with Gli-Sufu block. Sufu-KO-LIGHT cells, Gli luciferase reporter, luminescence. inhibition, % at 5 µM. hit rate 40% among 2,500;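 active means mean inhibition at 5 µM reaching about 45%, limit read from the data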;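 further: plate controls were DMSO-treated cells for no effect and wells lacking cells for full effect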
SufuKO cytotox: counter-screen for Gli-SUFU antagonists: cytotoxicity; shares compounds with Gli-Sufu block; Sufu-KO-LIGHT cells cytotoxicity, ATP luminescence; cytotoxicity, % at 5 µM; hit rate 32% among 2,500; AID 651994;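 active means mean cytotoxicity at 5 µM above about 25%, limit read from the data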;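 further: cells exposed to compound overnight for roughly 16 to 18 hours; plate controls were DMSO wells with cells for no effect and medium without cells for full effect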
Wnt3a cs: counter-screen for Gli-SUFU antagonists: Wnt3a reporter inhibition. shares compounds with Gli-Sufu block. Wnt-LIGHT cells, Wnt3a-driven luciferase reporter, luminescence. inhibition, % at 6.25 µM. hit rate 20% among 2,500;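 active means mean inhibition above about 25%, limit read from the data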
Starred values were filed as active, the others as inactive; . = no result shown. In the library only some 3.9% were active in any assay of this set; here they are far more common.

SMILES | Jurkat NFkB inh | UPR XBP1 act | Gli-Sufu block | CHOP UPR activ | 697 NFkB inh | CHOP inh | Gli-Sufu confirm | SufuKO cytotox | Wnt3a cs
NC(=O)COc1ncnc2scc(-c3ccc(F)cc3)c12 | 9 | -1 | 54 | -1 | -6 | 7 | 14 | 12 | -7
Brc1ccc(-c2c[n+]3c(n2-c2ccccc2)SCC3)cc1 | 9 | 0 | 63* | 1 | -35 | 2 | 60* | 25* | -4
CCC(=O)NC(c1cccs1)c1cc(Cl)c2cccnc2c1O (stereo not drawn) | 12 | 4 | 47 | 2 | -13 | 24 | . | . | .
CCOCCCNC(=O)C(NC(=O)c1ccc(NC(C)=O)cc1)c1ccc(C)cc1 (stereo not drawn) | 2 | -2 | 96* | 1 | -2 | 0 | 14 | 1 | 4
Cc1ccc(/C=C2\SC(=S)N(CCCC(=O)Nc3nccs3)C2=O)cc1 | -3 | -2 | 12 | -5 | 32 | 59 | . | . | .
CCN1CC2=C(OC(N)=C(C#N)C2c2cccs2)/C(=C\c2cccs2)C1 (stereo not drawn) | -4 | -2 | 77* | 0 | 6 | 61 | 22 | 8 | -33
COCCn1c(SCCCc2ccccc2)nc2c1c(=O)[nH]c(=O)n2C | 8 | 1 | 8 | -1 | -16 | -5 | . | . | .
COc1ccc(C(=O)NCCN(C)C)c2nc3ccccc3cc12 | . | . | 64* | . | . | . | 70* | 38* | -281
O=C(O)c1ccc(NC(=O)c2cccc(C(=O)Nc3ccc(C(=O)O)cc3)n2)cc1 | -3 | -2 | 66* | 2 | 18 | . | 16 | 13 | 9
CCOc1ccc(NS(=O)(=O)c2ccc(C(=O)N3CCCCC3)cc2)cc1 | 6 | -4 | 55* | -2 | -9 | . | 27 | 29* | -19
CC1(C)CC2CC(C)(CN2C(=O)COC(=O)c2n[nH]c(=O)c3ccccc23)C1 (stereo not drawn) | -6 | 2 | . | 1 | 6 | 2 | . | . | .
Cc1ccc(CCNC(=O)c2nnc(CS(=O)(=O)c3ccccc3)o2)cc1 | 2 | -2 | -9 | 0 | 6 | . | . | . | .
COc1ccc([C@H]2CC(=O)C=C(C#CC(C)(C)C)C2)cc1 | -15 | 0 | -25 | -1 | -7 | . | . | . | .
C=CCn1c(CSc2ccc(C)cc2)n[nH]c1=S | 6 | -1 | 6 | -1 | -12 | . | . | . | .
Nc1ccccc1C(=O)NCC1(c2ccccc2)CCCC1 | -14 | -3 | 26 | 0 | -21 | . | . | . | .
CCN1CCC(O)(C(C(=O)OC)c2ccccc2)CC1 (stereo not drawn) | . | . | 9 | . | . | . | . | . | .
COc1ccc(CNC(=O)CN2CCC(NC(=O)c3ccc(OC)cc3)CC2)cc1 | -8 | -2 | 62* | 0 | -2 | . | 26 | 11 | -28
COCCNC(=S)NCc1ccc2[nH]c3c(c2c1)CCCC3 | 11 | 4 | 92* | 1 | -19 | 6 | 12 | 26* | -8
O=C(O)[C@H]1NCCC[C@H]1C(=O)O | . | . | . | . | . | -2 | . | . | .
CC(=O)c1ccc(N2CCN(C(=O)c3ccc(C(=O)c4ccccc4)cc3)CC2)cc1 | -2 | -2 | -6 | 1 | -33 | . | . | . | .
COc1ccc(NS(=O)(=O)c2ccc(N3CCCCC3)c(N)c2)cc1 | 41 | -3 | 58* | 4 | 1 | . | 73* | 27* | 16
CSc1cc(/C=N/O)c(SC)s1 | 3 | 3 | 2 | 1 | -11 | 33 | . | . | .
CC(=O)OCCNc1cc(SCc2ccco2)c2nonc2c1[N+](=O)[O-] | . | . | -6 | . | . | 27 | . | . | .
O=C(N[C@@H]1C/C=C\C[C@@H](CC(=O)N(CCO)Cc2ccccc2)C(=O)N[C@@H](c2ccccc2)COC1=O)OCC1c2ccccc2-c2ccccc21 | -3 | -1 | 56* | 2 | 6 | . | 56* | 18 | -68
C=CCn1c(SCn2nnc3ccccc3c2=O)nc2scc(-c3cccs3)c2c1=O | 1 | 1 | 52 | 0 | 8 | 21 | 14 | 21 | 0
SMILES | Jurkat NFkB inh | UPR XBP1 act | Gli-Sufu block | CHOP UPR activ | 697 NFkB inh | CHOP inh | Gli-Sufu confirm | SufuKO cytotox | Wnt3a cs
CCOc1ccc(NS(=O)(=O)c2ccc3c(c2)N(C(C)=O)CCS3)cc1 | -1 | -5 | 55 | 0 | -11 | . | 14 | 4 | 9
Cc1ccc(C)c(OCC(O)CN2CCC(CN3C(=O)c4cccc5cccc(c45)C3=O)CC2)c1 (stereo not drawn) | 41 | -3 | 51 | 3 | -44 | 76* | 33 | 13 | 28*
CCCC(=O)OC(C(=O)Nc1cc(C(F)(F)F)ccc1Cl)c1ccccc1 (stereo not drawn) | 15 | -1 | 5 | 2 | 18 | 27 | . | . | .
CCn1nc(C)c(CN2CCCC(C(=O)c3cccc(OC(C)C)c3)C2)c1C (stereo not drawn) | 40 | -2 | 71* | -2 | -24 | 25 | 33 | 20 | 40*
c1ccc(OCC2CCNCC2)nc1 | 1 | -4 | -1 | 0 | -5 | . | . | . | .
COc1ccc(N(CC(=O)NCCC2=CCCCC2)S(=O)(=O)c2ccccc2)cc1 | -5 | -4 | 57* | -1 | -19 | 51 | 22 | 21 | -23
CCCNC1(C(N)=O)CCN(Cc2ccccc2)CC1 | . | . | 12 | . | . | . | . | . | .
Cc1cccc(CCN2C(N(C)C)=NC[C@@H]2CC(C)C)c1 | 0 | 0 | 54 | 1 | -13 | . | 56* | 16 | 17
COc1ccc(CCNC(=O)c2ccc(C)s2)cc1OC | 2 | 3 | -14 | 2 | 10 | -1 | . | . | .
CN(CC(=O)Nc1ccc(Cl)cc1)CC(=O)Nc1cccc(Br)c1 | 1 | -5 | 55* | 1 | 8 | . | 15 | 6 | -51
COc1ccccc1NC(=O)COc1ccc2c(c1)OCO2 | -14 | 1 | 59* | 0 | -13 | . | 15 | 11 | -65
CN(C)c1ccc(NC(=O)CN2CCC(N3CCCCC3)CC2)cc1 | -8 | -1 | 53 | 4 | -6 | -3 | 19 | 7 | 6
COc1ccc(CNCCc2ccc(Cl)cc2)cc1OCc1ccccc1 | 14 | 0 | 53 | -1 | -10 | 50 | 29 | 6 | 5
Cc1ccc2sc(NC(=O)CN3C(=O)CCC3=O)nc2c1C | 12 | 1 | 57* | -3 | 15 | 19 | 17 | 19 | -16

Bioassay records (PubChem BioAssay)
